The source of these data is ChEMBL document CHEMBL1240522, “Effect of goniothalamin on the development of Ehrlich solid tumor in mice” (Bioorg Med Chem, 2010).

Series [1] can be described thus: Antitumor activity against mouse EAC cells xenografted in BALB/C mouse assessed as inhibition of tumor growth at 10 mg/kg, ip administered every 3 days measured on day 15 relative to control. It counts as functional. The settings on record: Ehrlich, route intraperitoneal. In outline: (§1)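 Ehrlich cells were kept as ascites by weekly peritoneal passage in mice. Balb/C mice (n = 8/group) received 2.5 × 10^6 cells in 60 µL into the right hind footpad. Dosing was intraperitoneal every third day from day 3, with saline 0.9% vehicle. Tumor volume was plethysmometer paw volume minus basal volume, read every third day to day 15, and reported as % inhibition versus vehicle ± SD.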

Series [2] in a line: Antitumor activity against mouse EAC cells xenografted in BALB/C mouse assessed as reduction of tumor weight at 10 mg/kg, ip administered every 3 days measured on day 15 relative to control. To be noted: Ehrlich, route intraperitoneal. Type of series: functional. An outline of the steps: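 Ehrlich cells (2.5 × 10^6 in 60 µL) were injected into the right hind footpad of Balb/C mice (n = 8/group). Dosing was intraperitoneal every third day from day 3, with saline 0.9% vehicle. On day 15 both hind paws were removed and weighed. Relative tumor weight was (tumor paw − healthy paw weight)/body weight, reported as % inhibition versus vehicle ± SD.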

The nature of series [3]: Antitumor activity against mouse EAC cells xenografted in BALB/C mouse assessed as inhibition of tumor growth at 10 mg/kg, ip administered every 3 days measured on day 7 relative to control. It counts as functional. The settings on record: Ehrlich, route intraperitoneal. In outline:
as §1

The subject of series [4] is Mus musculus. Briefly: Acute toxicity in BALB/C mouse assessed as reduction of body weight at up to 10 mg/kg, ip after 15 days. Type of series: organism-based. More on the design: dose 10 mg/kg, route intraperitoneal. To be noted: in vivo, 360 h. An outline of the steps:
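Body weight and toxicity signs were tracked in Balb/C mice (n = 8/group) carrying Ehrlich footpad tumors. Dosing was intraperitoneal every third day from day 3 after inoculation, four treatments in total, with saline 0.9% vehicle. Mice were weighed throughout until sacrifice on day 15.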

Molecules are shown by their SMILES.

As for `O=c1[nH]cc(F)c(=O)[nH]1` [FLUOROURACIL], the inhibition in vivo at 10 mg/kg in series [1] came out at 57.6%; in series [2], 46.1%; in series [3] it was 41.7%. Further, in series [4], the Activity entry is reported as “Non-toxic”.
